For test [1], the target named is Transthyretin (Homo sapiens) (UniProt P02766). Nature of the test: Displacement of S-phenyl 3-(4-hydroxy-3,5-dimethylstyryl)benzothioate from human TTR assessed as fluorescence at 37 degC after 3 hrs. Also on record: concentration or dose not given beside the values. The essentials:
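Commercial human serum with endogenous TTR (about 7.5 µM, as measured). Test compound (15 µM final) and S2 (5 µM final) were both added from DMSO stocks. Conjugate fluorescence was read every 10 min over 8 h on a plate reader. The 3 h value is given as % competition fluorescence.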

The target is the same in test [2]. Nature of the test: Displacement of 4-fluorophenyl 3-(4-hydroxy-3,5-dimethylstyryl)benzoate from recombinant TTR assessed as fluorescence at 37 degC after 3 hrs. Also on record: concentration or dose not given beside the values. Summed up: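 Recombinant WT-TTR from E. coli at 3.6 µM in 10 mM sodium phosphate, 100 mM KCl, 1 mM EDTA, pH 7.0. Test compound (7.2 µM final, added from DMSO) was preincubated 4 h at 25 °C with slow vortexing. S1 (7.2 µM final) was then added. Fluorescence (ex 328/em 384 nm) was read every 10 min for 8 h at 37 °C. The 3 h value is given as % competition fluorescence.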

Test [3] shares this target. Nature of the test: Inhibition of wild type-TTR expressed in Escherichia coli assessed as amyloid fibril formation at pH 4.4 at 7. 2 uM after 72 hrs by acid-mediated aggregation assay relative to control. The arrangement: scale not given: the % may be the effect or the level left.

For 28 compounds, Activity results are on record in ChEMBL document CHEMBL1671798, “A competition assay to identify amyloidogenesis inhibitors by monitoring the fluorescence emitted by the covalent attachment of a stilbene derivative to transthyretin” (Bioorg Med Chem, 2011).

Each structure is given as a SMILES string.

Consider `CC(C(=O)O)c1ccc(-c2ccccc2)c(F)c1` (stereo unspecified), for which the Activity came out at 96% in test [1], 93% in test [2] and 29% in test [3].

For `O=C(O)c1ccccc1Nc1cccc(C(F)(F)F)c1`, the Activity stood at 97% in test [1], 44% in test [2] and 2% in test [3].

As to `O=C(O)c1cccc(C(=O)Nc2cc(Br)c(O)c(Br)c2)c1`, the values for the Activity in test [1], in test [2] and in test [3] were 85%, 77% and 11%, respectively.

In the case of `Cc1cccc(CCc2cc(Br)c(O)c(Br)c2)c1`, the results for the Activity in test [1], in test [2] and in test [3] were 2%, -7% and 3%, respectively.

For `Cc1cccc(Nc2ccccc2C(=O)O)c1C`, the figures for the Activity in test [1], in test [2] and in test [3] were 96%, 65% and 7%, respectively.

With `Oc1c(Br)cc(CCc2ccc(OC(F)F)cc2)cc1Br`, the Activity is 42% in test [1], -3% in test [2] and 1% in test [3].

As for `O=C(Nc1cc(Br)c(O)c(Br)c1)c1ccccc1O`, the Activity worked out at 29% in test [1], 2% in test [2] and 2% in test [3].

Turning to `O=C(O)c1cc(-c2ccc(F)cc2F)ccc1O`, the figures for the Activity in test [1], in test [2] and in test [3] were 86%, 75% and 2%, respectively.

Regarding `O=C(O)c1ccc(C(=O)Nc2cc(Br)c(O)c(Br)c2)cc1`, the Activity in test [1] was 45%; in test [2], 57%; in test [3], 11%.

On to `Oc1c(Br)cc(/C=C/c2ccc(Br)cc2)cc1Br`, for which the Activity was 2% in test [1], -6% in test [2] and 2% in test [3].

For `COc1c(Br)cc(C(=O)Nc2cc(Br)c(O)c(Br)c2)cc1Br`, the Activity in test [1] came out at 44%; in test [2] it was 4%; in test [3] it was 10%.

For the compound `O=C(Nc1cc(Br)c(O)c(Br)c1)c1cccc(O)c1`, the Activity in test [1] amounted to 18%; in test [2], 26%; in test [3], 9%.

For the compound `O=C(O)Cc1ccccc1Nc1c(Cl)cccc1Cl`, the Activity in test [1] was determined as 99%; in test [2], 85%; in test [3] it was 17%.

In the case of `COc1cc(CCc2cc(Br)c(O)c(Br)c2)cc(OC)c1`, the Activity in test [1] came to 30%; in test [2], 3%; in test [3], 1%.

In the case of `O=C(Nc1cc(Br)c(O)c(Br)c1)c1cccc(F)c1`, the Activity in test [1] is 54%; in test [2] it was 18%; in test [3] it was 13%.

For the compound `COc1ccccc1/C=C/c1cc(Br)c(O)c(Br)c1`, the values for the Activity in test [1], in test [2] and in test [3] were 0%, -6% and 0%, respectively.

For `O=C(Nc1cc(Br)c(O)c(Br)c1)c1cccc(Cl)c1`, the values for the Activity in test [1], in test [2] and in test [3] were 28%, 13% and 8%, respectively.

For `Cc1ccc(Cl)c(Nc2ccccc2C(=O)O)c1Cl`, the Activity in test [1] turned out to be 85%; in test [2], 62%; in test [3], 3%.

As for `O=C(Nc1cc(Br)c(O)c(Br)c1)c1ccc(O)cc1`, the results for the Activity in test [1], in test [2] and in test [3] were 16%, 32% and 21%, respectively.

In the case of `O=C(Nc1cc(Br)c(O)c(Br)c1)c1cc(F)cc(F)c1`, the Activity was found to be 35% in test [1], 12% in test [2] and 10% in test [3].

Consider `Nc1cccc(C(=O)Nc2cc(Br)c(O)c(Br)c2)c1`, for which the Activity in test [1] amounted to 24%; in test [2], 35%; in test [3] it was 25%.

On to `O=C(Nc1ccccc1)Nc1cc(Br)c(O)c(Br)c1`, for which the Activity came to 100% in test [1], 82% in test [2] and 9% in test [3].

Turning to `O=C(Nc1ccccc1)c1cc(Br)c(O)c(Br)c1`, the results for the Activity in test [1] and in test [2] were 61% and 42%, respectively.

In the case of `COc1c(Cl)cc(C(=O)Nc2cc(Br)c(O)c(Br)c2)cc1Cl`, the Activity in test [1] was determined as 26%; in test [2], 4%; in test [3], 9%.

Take `Cc1cc(Oc2ccccc2)cc(C)c1O`: the Activity in test [1] stood at 81%; in test [2], 76%.

Regarding `O=C(Nc1cc(Br)c(O)c(Br)c1)c1cccc(Br)c1`, the Activity in test [1] is 28%; in test [2] it was 13%; in test [3], 8%.

Turning to `Brc1cc(Br)cc(Nc2ccccc2)c1`, the values for the Activity in test [1] and in test [2] were 100% and 76%, respectively.

For the compound `Oc1c(Br)cc(CCc2cccc(C(F)(F)F)c2)cc1Br`, the results for the Activity in test [1], in test [2] and in test [3] were 3%, -6% and 1%, respectively.
